Screening data from PubChem.
This is one part of a sample in which hits are shown more often than they occur.
pCIP destab = p/CIP protein destabilization; F442A p/CIP-EGFP cells, EGFP fluorescence, 16 h; 290,000 tested, 0.01% active; Q05BA5; decrease of EGFP signal, % at 10 µM; AID 1984;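 active = EGFP signal decrease of at least 30% at 10 µM or well 3 SD below plate mean, unless failing retest; inactive = the rest, including hits failing retest or dose response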
Target sequence (Q05BA5 1-1403): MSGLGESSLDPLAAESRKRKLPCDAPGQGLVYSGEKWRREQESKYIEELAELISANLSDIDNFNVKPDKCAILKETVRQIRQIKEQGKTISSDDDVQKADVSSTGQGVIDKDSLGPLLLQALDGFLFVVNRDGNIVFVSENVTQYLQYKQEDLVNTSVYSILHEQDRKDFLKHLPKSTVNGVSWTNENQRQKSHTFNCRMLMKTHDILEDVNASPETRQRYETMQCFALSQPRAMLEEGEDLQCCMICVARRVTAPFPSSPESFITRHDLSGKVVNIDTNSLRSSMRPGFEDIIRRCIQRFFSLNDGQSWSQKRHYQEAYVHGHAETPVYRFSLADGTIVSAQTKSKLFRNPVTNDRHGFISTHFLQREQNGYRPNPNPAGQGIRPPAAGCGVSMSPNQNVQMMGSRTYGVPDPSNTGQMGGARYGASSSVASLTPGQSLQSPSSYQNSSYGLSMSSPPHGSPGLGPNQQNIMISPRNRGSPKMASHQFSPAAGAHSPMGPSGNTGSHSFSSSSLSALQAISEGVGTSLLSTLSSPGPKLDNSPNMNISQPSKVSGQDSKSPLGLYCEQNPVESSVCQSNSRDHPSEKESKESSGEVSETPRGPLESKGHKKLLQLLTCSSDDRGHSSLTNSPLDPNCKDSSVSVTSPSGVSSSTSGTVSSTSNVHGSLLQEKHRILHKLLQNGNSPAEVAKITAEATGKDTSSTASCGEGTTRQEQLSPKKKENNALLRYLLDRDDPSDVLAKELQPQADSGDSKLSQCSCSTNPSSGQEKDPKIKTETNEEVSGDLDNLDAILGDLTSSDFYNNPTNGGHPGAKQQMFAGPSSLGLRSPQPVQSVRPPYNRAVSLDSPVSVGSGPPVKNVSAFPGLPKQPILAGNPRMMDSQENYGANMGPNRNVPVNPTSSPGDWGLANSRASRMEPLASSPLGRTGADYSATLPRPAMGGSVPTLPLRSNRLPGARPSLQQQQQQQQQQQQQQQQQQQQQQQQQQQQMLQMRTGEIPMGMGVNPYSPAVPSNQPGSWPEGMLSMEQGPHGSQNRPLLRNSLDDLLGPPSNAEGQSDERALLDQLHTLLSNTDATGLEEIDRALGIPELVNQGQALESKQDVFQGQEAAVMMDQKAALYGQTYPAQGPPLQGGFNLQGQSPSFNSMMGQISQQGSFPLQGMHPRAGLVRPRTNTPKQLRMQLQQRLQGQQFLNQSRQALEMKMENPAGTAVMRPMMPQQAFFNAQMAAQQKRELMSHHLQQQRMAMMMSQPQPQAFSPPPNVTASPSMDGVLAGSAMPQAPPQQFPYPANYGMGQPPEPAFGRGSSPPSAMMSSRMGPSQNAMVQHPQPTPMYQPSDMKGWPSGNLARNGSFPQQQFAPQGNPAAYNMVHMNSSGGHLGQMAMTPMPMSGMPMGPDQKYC
Dynein cargo inh = blocks dynein driven cargo transport along microtubules. 220,000 tested, 0.47% active. 3617.4 mouse cells, GR-EGFP nuclear translocation imaging; test concentration mostly 20 µM; stimulated with dexamethasone, 1 µM; stronger effect = lower value. z-score, hits read low;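 active = plate z-score of nuclear minus cytoplasmic receptor signal below a set negative limit, without overly bright fluorescence or cell loss, cut at about -3.5 in these data, passing the limit was not always enough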;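 also: z-score of nuclear minus cytoplasmic ring GR-EGFP intensity difference per well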
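Also added – dexamethasone, 1.0 µM final · Buffer or medium – tet-free, stripped-serum medium · Schedule – induction 48 h, compound 1 h, agonist 30 min · Detection – formaldehyde fixation, Hoechst nuclear stain, 10x automated fluorescence imaging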
CHOP UPR activ = activators of apoptotic arm of unfolded protein response (CHOP); CHO-CHOP luciferase reporter, UPR activation, luminescence; percent of tunicamycin response over DMSO baseline; 330,000 tested, 0.34% active; activation, % at 10 µM;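 active = at 10 µM dose, activation of 40% or more, normalized to positive control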;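 also: 100% = tunicamycin at 10 µg/mL and 0% = DMSO alone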
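Test system: CHO CHOP reporter cells. Input: 500 CHO-CHOP cells per well. Medium: F12 with 10% FBS. Technique: luciferase luminescence. Measure: percent activation relative to tunicamycin control. Dosing: 10 µM compound, 0.5% DMSO. Timing: 16-18 h cell attachment, then 6 h compound exposure, 37 °C.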
Beta2AR agonist = agonists of human beta-2 adrenergic receptor inducing internalization. P07550. Am2.2-beta2AR cells, FAP receptor internalization, flow cytometry. response, % (test concentration not listed). 340,000 tested, 0.43% active. AID 504454;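 active = response above a set limit, near 3 SD of response in nonfluorescent compounds, cut at about 42% in these data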
CHOP inhibitor = inhibitors of CHOP induction in ER stress response; CHO-K1 CHOP-promoter luciferase, tunicamycin-induced, 15-18 h; inhibition, % at 10 µM; 220,000 tested, 3.8% active;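 active = compounds that reduced the stress-induced luciferase reporter signal by more than about 70% of percent inhibition, limit read from the data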;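 also: 0% = tunicamycin plus vehicle and 100% = wells without tunicamycin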
UPR XBP1 act = adaptive UPR (XBP1) activation; CHO-XBP1 luciferase reporter, IRE1-XBP1 UPR activation, luminescence; percent of tunicamycin response, DMSO as zero; activation, % at 20 µM; 330,000 tested, 0.33% active;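 active = versus positive control, 20 µM dose yields 30% or more activation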;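 also: 100% = tunicamycin at 10 µg/mL and 0% = DMSO only wells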
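Material: CHO cell line with stable XBP1 luciferase reporter; schedule: 16-18 h cell attachment at 37 °C, then 6 h compound exposure; signal: glow luminescence from Steady-Glo reagent; medium: serum-containing F12 medium, 10% FBS; benchmarks: tunicamycin 10 µg/mL and vehicle-only wells; read-out: percent activation relative to tunicamycin reference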
The depositor's hits bear a star; x = no result given.

SMILES | pCIP destab | Dynein cargo inh | CHOP UPR activ | Beta2AR agonist | CHOP inhibitor | UPR XBP1 act
COc1ccc(Cl)cc1NC(=S)NCc1ccc(S(N)(=O)=O)cc1 | 10 | 0.8 | 1 | 1 | 10 | -3
CCOC(=O)C1=C(c2ccccc2)NC(SCC(=O)Nc2cccc(C)c2)=C(C#N)C1c1ccco1 (stereo unspecified) | 2 | 3.1 | -1 | -1 | 99* | 0
COc1ccc2cc3c(N)nn(C(=O)Cc4ccc(Cl)cc4)c3nc2c1 | -1 | 2.3 | 1 | 10 | 83* | -2
CSCCC(NS(=O)(=O)c1ccc(Cl)cc1)C(=O)OCC(=O)N(C(C)C)C(C)C (stereo unspecified) | 1 | 0.3 | 1 | 3 | 52 | -3
O=C(CC1CCCC1)NCCS(=O)(=O)N1CCN(c2ccc(F)cc2)CC1 | x | x | 0 | 0 | x | -4
Cc1ccc(NC(=O)C(OC(=O)c2ccc(O)cc2)c2ccccc2)cc1Cl (stereo unspecified) | 2 | 0.08 | -3 | 3 | -6 | -2
O=C(CCCCn1c(=O)c2ccccc2n(Cc2ccccc2F)c1=O)NC1CCN(Cc2ccccc2)CC1 | -13 | 0.56 | -2 | 22 | 79* | -2
CN(Cc1ccccc1)CC1C2CCC(C2)C1O (stereo unspecified) | x | x | x | 5 | x | x
COc1ccc(Nc2nc3c(C)cccc3cc2C#N)c(OC)c1 | -1 | 2.9 | 0 | -4 | 15 | 0
CCOC(=O)c1c(NC(=O)CN2CCCCC2)sc2c1CCCC2O (stereo unspecified) | -5 | -0.58 | 0 | -2 | 86* | -1
CCOC(=O)C1CCN(c2ncnc3c2cnn3-c2ccc(Cl)cc2)CC1 | 0 | -0.26 | 0 | 9 | 58 | -4
N#Cc1nc(-c2ccc(F)cc2)oc1NCc1cccc2c1OCO2 | -5 | -0.59 | 0 | 1 | 84* | 1
Cc1c(NC(=O)CN2C(=O)NC(C)(c3ccccc3)C2=O)c(=O)n(-c2ccccc2)n1C (stereo unspecified) | -3 | 0.56 | 0 | -2 | 82* | -2
O=C(COc1ccc(/C=N/NC(=O)c2ccccc2)cc1)Nc1ccc([N+](=O)[O-])cc1 | 5 | -0.57 | 0 | -1 | -30 | -2
CCCCS(=N)(=O)CC[C@H](N)C(=O)O (stereo partly specified) | x | x | x | x | 44 | x
CC(C)c1ccc(CN2CCC(C(=O)NCc3cccnc3)CC2)cc1 | -3 | -0.067 | 1 | -2 | -21 | -1
O=C(NCCc1ccccn1)C1CCN(S(=O)(=O)c2ccc3ccccc3c2)CC1 | 8 | 2.2 | 1 | -12 | -6 | -2
Brc1ccc(N=Nc2ccc3ccccc3n2)cc1 | -1 | -0.15 | -10 | 19 | 91* | -11
CCC1Sc2ccc(S(=O)(=O)CCC(=O)NCc3ccco3)cc2NC1=O (stereo unspecified) | -4 | x | -1 | 6 | x | -2
CCCN(CCC)c1nc2ccccc2n2c(C)nnc12 | 3 | 0.31 | 2 | -4 | 83* | 3
O=c1c(-c2ccccc2)c1-c1ccccc1 | -11 | x | 58* | x | -8 | -5
C=CCOC(=O)N1CCN(c2cccc(C(F)(F)F)c2)CC1 | -10 | -0.98 | -2 | 5 | 81* | 2
COc1ccccc1/C=N/Nc1cc(C)nc(N2CCOCC2)n1 | -3 | 2.2 | 3 | 2 | 2 | -2
O=C(Nc1ccc(N2CCN(C(=O)c3ccccc3)CC2)c(Cl)c1)c1ccc(Br)o1 | -2 | -0.65 | 4 | 13 | 85* | -2
C=C(C)COc1ccc(-c2nc(N)ncc2-c2ccc(OC)c(OC)c2)c(O)c1 | -3 | x | 0 | -7 | x | 1
SMILES | pCIP destab | Dynein cargo inh | CHOP UPR activ | Beta2AR agonist | CHOP inhibitor | UPR XBP1 act
COc1cc(SC)ccc1C(=O)NCCOc1c(C)cc(C)cc1C | 4 | -0.75 | 0 | -7 | 91* | 0
CS(=O)(=O)c1ccc(-c2sc3ccccc3c2C(=O)NCCCN2CCOCC2)cc1 | x | x | 1 | 11 | x | 1
COCCCNC(=O)CC1C[C@H](C(=O)N(C(C)C)C(C)C)[C@@]2(C)c3[nH]c4ccccc4c3CCN2C1=O (stereo partly specified) | x | x | 0 | 0 | x | 1
CC(/C=N/NC(=O)c1cc(-c2cccs2)[nH]n1)=C\c1ccccc1 | 8 | -0.54 | 0 | -1 | 91* | 7
Cc1ccc2oc(/N=C(\N)NC(=O)C(C)(C)C)nc2c1 | -13 | 0.58 | -8 | 0 | 86* | -10
N#Cc1nc(Cc2cccc3ccccc23)oc1NCc1ccc(F)cc1 | -19 | -0.036 | 0 | 1 | 71* | -2
O=c1oc2ccccc2cc1-c1cn2ccccc2n1 | -12 | -0.38 | -9 | -5 | 95* | -10
CCOc1ccc2nc(NC(=O)C(NS(=O)(=O)c3cccc4nsnc34)C(C)C)sc2c1 (stereo unspecified) | -3 | -0.62 | 2 | 1 | 20 | 0
CCOC(=O)c1cccc(NC(=O)Cn2cnc3c2c(=O)n(C)c(=O)n3C)c1 | -5 | -0.93 | -1 | -3 | -9 | -1
Cc1cc(C)c(C#N)c(Nc2ccc(F)cc2)n1 | 6 | x | 3 | -1 | x | -9
COCCNC(=S)N/N=C(\C)c1cccc(OC)c1 | 3 | 0.81 | 2 | -7 | 23 | 1
CSCCC(NS(=O)(=O)c1ccc(Cl)cc1)C(=O)OCc1c(Cl)cccc1Cl (stereo unspecified) | -4 | -0.074 | -2 | -1 | 86* | 0
O=c1[nH]c(Cc2ccccc2)nc2scc(-c3ccccc3)c12 | -13 | 0.64 | -2 | 2 | 80* | 0
CC1CCCCC1NC(=S)Nc1ccc(SC(F)F)cc1 (stereo unspecified) | -11 | -0.81 | 4 | -2 | -12 | 0
Cc1sc2ncn(-n3c(C)ccc3C)c(=O)c2c1C | -11 | -0.18 | 0 | 5 | 27 | -5
C/C(=C\c1ccco1)C1C(C#N)=C(N)Oc2n[nH]c(-c3ccccc3)c21 (stereo unspecified) | 9 | -0.41 | -1 | 5 | 24 | 2
C=CCc1cccc2cc(C(=O)Nc3ccc(S(=O)(=O)Nc4nnc(CC)s4)cc3)c(=O)oc12 | 2 | -0.28 | x | -9 | 72* | x
COc1ccc(C(=O)COC(=O)c2ccc(OC)c(OC)c2)cc1OC | -4 | 0.23 | 1 | 2 | 75* | 0
COc1cc(CN2CCN(c3cccc(C)c3C)CC2)cc(Br)c1O | -8 | 1.1 | 0 | 10 | 91* | -2
O=c1oc(-c2ccccc2)cc(Cl)c1Cl | -6 | x | 58* | 51* | x | 2
Cc1ccc2nc(-c3ccc4c(c3)OCCO4)cn2c1 | -4 | -0.35 | -10 | 14 | 94* | -8
Oc1ccc(Cl)cc1/C=C/c1ccc2cccc(O)c2n1 | -8 | 2.2 | 5 | 9 | 94* | 6
CC(C)(C)c1ccc(-c2cc(C(=O)NNC(=O)Nc3ccccc3)c3ccccc3n2)cc1 | 4 | 0.16 | 4 | 43* | 94* | 1
C=CCN=C1S/C(=C\c2ccc(N(C)C)cc2)C(=O)N1CC=C | -13 | 0.39 | 7 | -10 | -36 | 2
Oc1c(-c2cc(-c3ccco3)[nH]n2)ccc2ccccc12 | 3 | 0.13 | 6 | 11 | 75* | 5
SMILES | pCIP destab | Dynein cargo inh | CHOP UPR activ | Beta2AR agonist | CHOP inhibitor | UPR XBP1 act
CCOC(=O)c1ccc(NC(=O)CN(C)S(=O)(=O)c2ccc(OC)cc2)cc1 | -13 | -1.5 | -1 | -2 | 5 | -2
O=C(CCSc1ccccc1)Nc1ccc(OCc2ccccc2)cc1 | 1 | 0.13 | 0 | 0 | 75* | 4
CCOc1ccccc1NC(=O)CC1Nc2cc(C)c(C)cc2NC1=O (stereo unspecified) | -8 | -1.4 | 0 | 3 | 20 | 0
CCc1cc2c(=O)n(C(C)C(=O)OC3CCCCC3)cnc2s1 (stereo unspecified) | -5 | -0.69 | 4 | -3 | 72* | -2
Cc1ccc2[nH]c(=O)cc(C(=O)OCC(=O)c3ccc(F)cc3)c2c1 | 1 | 0.43 | 0 | -4 | 77* | 1
CSc1sc(C(=O)N(C)C)c2c1S(=O)(=O)N(C)c1ccccc1-2 | -13 | -0.45 | -1 | 7 | -3 | -2
